According to ChEMBL document CHEMBL1156509, “Survival in the presence of antifungals: genome-wide expression profiling of Aspergillus niger in response to sublethal concentrations of caspofungin and fenpropimorph” (2007):
The source made the active and inactive calls.

Tests used:
Assay type in all cases: functional, organism-based
Aspergillus niger [1] = assay: Induction of GFP tagged PagsA-H2B expression in Aspergillus niger RD6.47 at 104.2 ug/mL by fluorescence microscopy
Summary of the method: (§1)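 agsA promoter-GFP reporters, cytoplasmic (JvD1.1) or nuclear H2B-targeted (RD6.47). Germlings pre-grown 6 h at 37 °C in 2× CM, exposed 3 h at 30 °C to seven 2-fold dilutions. GFP levels were scored by fluorescence microscopy as 0 (basal), 1 (intermediate) or 2 (high). Controls: gpdA-H2B-GFP strain MA26.1 (positive), N402 (negative).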

Aspergillus niger [2] = assay: Induction of GFP tagged PagsA expression in Aspergillus niger JvD1.1 at 104.2 ug/mL by fluorescence microscopy; summary of the method: as §1
Aspergillus niger [3] = assay: Antifungal activity against Aspergillus niger RD6.47 at 104.2 ug/mL by microtiter plate
Summary of the method: (§2)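 Reporter conidia (2×10^4 per well) were pre-grown 6 h at 37 °C in 2× CM in glass-bottom plates. An equal volume of a 2-fold dilution series (seven concentrations) was added, then 3 h at 30 °C. Medium was discarded and adherent germlings imaged. Growth inhibition was scored 0/1/2 from hyphal length.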

Aspergillus niger [4] = assay: Antifungal activity against Aspergillus niger JvD1.1 at 104.2 ug/mL by microtiter plate; summary of the method: as §2

Measured: Activity

N#Cc1c[nH]cc1-c1cccc2c1OC(F)(F)O2
active: all assays above
